Measurements published in ChEMBL document CHEMBL2390926, “Identification of novel FLT3 kinase inhibitors” (Eur J Med Chem, 2013).
Active and inactive are the calls of the source.

Columns and labels:
Format in all cases: cell-based
Details in all cases: BaF3
[1] = target: T1, Tyrosine-protein kinase receptor TYRO3 (Homo sapiens) (UniProt Q06418); experiment: Inhibition of TYRO3 (unknown origin) transfected in mouse Ba/F3 cells at 1 uM after 24 hrs
T1 sequence (whole entry): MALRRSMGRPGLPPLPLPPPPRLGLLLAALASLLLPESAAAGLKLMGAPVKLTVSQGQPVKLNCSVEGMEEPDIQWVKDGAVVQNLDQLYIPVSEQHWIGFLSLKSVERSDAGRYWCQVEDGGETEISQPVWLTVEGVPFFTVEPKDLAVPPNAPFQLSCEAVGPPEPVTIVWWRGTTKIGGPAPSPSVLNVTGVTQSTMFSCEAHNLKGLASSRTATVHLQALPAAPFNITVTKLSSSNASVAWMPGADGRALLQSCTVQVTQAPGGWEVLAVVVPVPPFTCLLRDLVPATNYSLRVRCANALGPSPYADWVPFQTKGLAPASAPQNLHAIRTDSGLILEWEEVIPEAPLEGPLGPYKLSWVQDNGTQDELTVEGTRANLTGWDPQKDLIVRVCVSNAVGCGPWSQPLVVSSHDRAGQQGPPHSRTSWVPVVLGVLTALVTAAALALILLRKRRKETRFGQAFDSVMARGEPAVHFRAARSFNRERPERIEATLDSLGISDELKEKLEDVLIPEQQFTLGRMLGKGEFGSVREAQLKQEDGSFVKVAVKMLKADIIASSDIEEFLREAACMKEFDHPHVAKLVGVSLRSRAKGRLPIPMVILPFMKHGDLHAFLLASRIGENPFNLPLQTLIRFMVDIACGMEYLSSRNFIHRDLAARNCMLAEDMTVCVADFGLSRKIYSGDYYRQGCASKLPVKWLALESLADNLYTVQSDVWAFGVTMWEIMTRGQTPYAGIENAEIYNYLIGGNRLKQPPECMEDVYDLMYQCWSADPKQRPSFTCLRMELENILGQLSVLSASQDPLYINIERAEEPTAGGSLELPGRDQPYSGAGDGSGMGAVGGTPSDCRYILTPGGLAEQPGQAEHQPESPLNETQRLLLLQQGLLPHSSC

[2] = target: T2, Megakaryocyte-associated tyrosine-protein kinase (Homo sapiens) (UniProt P42679); experiment: Inhibition of MATK1 (unknown origin) transfected in mouse Ba/F3 cells at 1 uM after 24 hrs
T2 sequence (whole entry): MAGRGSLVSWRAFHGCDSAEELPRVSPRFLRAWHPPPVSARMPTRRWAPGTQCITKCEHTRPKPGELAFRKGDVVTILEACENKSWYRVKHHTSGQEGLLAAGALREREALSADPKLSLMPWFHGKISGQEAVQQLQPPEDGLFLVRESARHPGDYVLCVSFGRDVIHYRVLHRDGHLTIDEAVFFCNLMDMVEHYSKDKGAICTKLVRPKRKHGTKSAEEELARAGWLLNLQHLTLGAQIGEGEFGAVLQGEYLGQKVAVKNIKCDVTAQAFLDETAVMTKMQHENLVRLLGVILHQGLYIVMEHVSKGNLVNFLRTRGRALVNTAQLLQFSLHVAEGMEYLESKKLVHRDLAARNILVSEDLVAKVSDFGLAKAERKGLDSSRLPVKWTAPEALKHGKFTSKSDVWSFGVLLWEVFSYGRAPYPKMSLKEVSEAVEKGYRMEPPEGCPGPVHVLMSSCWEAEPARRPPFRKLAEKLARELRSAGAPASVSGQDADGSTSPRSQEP

[3] = target: Leukocyte tyrosine kinase receptor (Homo sapiens) (UniProt P29376); experiment: Inhibition of LTK (unknown origin) transfected in mouse Ba/F3 cells at 1 uM after 24 hrs
In short: (§1)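 Kinase specificity panel: each Ba/F3 line transformed with one of 24 tyrosine kinases depends on that kinase to grow. Cells were given compound at 1 or 5 µM for 24 h, with DMSO as comparator. Percentage growth was read by ATP-lite luminescence and reported as mean ± SEM.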

[4] = target: Tyrosine-protein kinase HCK (Homo sapiens) (UniProt P08631); experiment: Inhibition of HCK (unknown origin) transfected in mouse Ba/F3 cells at 1 uM after 24 hrs; in short: as §1
[5] = target: Vascular endothelial growth factor receptor 3 (Homo sapiens) (UniProt P35916); experiment: Inhibition of FLT4 (unknown origin) transfected in mouse Ba/F3 cells at 1 uM after 24 hrs; in short: as §1
[6] = target: Receptor tyrosine-protein kinase erbB-2 (Homo sapiens) (UniProt P04626); experiment: Inhibition of ERBB2 (unknown origin) transfected in mouse Ba/F3 cells at 1 uM after 24 hrs; in short: as §1
[7] = target: Ephrin type-A receptor 5 (Homo sapiens) (UniProt P54756); experiment: Inhibition of EPHA5 (unknown origin) transfected in mouse Ba/F3 cells at 1 uM after 24 hrs; in short: as §1
[8] = target: T3, Ephrin type-A receptor 1 (Homo sapiens) (UniProt P21709); experiment: Inhibition of EPHA1 (unknown origin) transfected in mouse Ba/F3 cells at 1 uM after 24 hrs; in short: as §1
T3 sequence (whole entry): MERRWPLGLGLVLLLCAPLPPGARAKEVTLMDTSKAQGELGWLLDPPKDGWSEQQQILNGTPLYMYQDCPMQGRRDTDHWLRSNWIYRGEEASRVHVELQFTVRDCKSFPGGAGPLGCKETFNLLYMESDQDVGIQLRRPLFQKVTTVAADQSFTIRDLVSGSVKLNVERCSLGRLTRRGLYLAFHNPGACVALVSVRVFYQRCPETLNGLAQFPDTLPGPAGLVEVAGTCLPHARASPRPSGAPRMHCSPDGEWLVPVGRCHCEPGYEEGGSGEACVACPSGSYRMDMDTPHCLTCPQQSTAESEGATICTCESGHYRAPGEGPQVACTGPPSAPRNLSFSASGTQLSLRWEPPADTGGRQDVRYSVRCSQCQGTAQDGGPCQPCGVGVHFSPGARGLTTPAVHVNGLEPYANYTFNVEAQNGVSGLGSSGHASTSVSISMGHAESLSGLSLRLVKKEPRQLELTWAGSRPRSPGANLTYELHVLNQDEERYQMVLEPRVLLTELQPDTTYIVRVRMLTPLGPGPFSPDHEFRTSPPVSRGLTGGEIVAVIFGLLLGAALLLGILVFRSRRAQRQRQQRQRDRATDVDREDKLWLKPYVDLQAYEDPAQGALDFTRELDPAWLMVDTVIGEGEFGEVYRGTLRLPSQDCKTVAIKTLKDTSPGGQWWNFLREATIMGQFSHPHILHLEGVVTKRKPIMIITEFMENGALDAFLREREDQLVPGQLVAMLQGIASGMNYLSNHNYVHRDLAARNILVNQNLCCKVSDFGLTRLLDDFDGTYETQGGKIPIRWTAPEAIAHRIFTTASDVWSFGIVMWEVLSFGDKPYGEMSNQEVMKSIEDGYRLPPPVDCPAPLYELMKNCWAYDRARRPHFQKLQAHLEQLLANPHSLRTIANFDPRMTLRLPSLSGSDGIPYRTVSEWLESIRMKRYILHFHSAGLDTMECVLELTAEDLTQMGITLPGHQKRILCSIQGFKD

[9] = target: Tyrosine-protein kinase ABL2 (Homo sapiens) (UniProt P42684); experiment: Inhibition of ABL2 (unknown origin) transfected in mouse Ba/F3 cells at 1 uM after 24 hrs; in short: as §1

Measured: inhibition

Vascular endothelial growth factor receptor 3 (Homo sapiens), sequence (P35916 whole entry): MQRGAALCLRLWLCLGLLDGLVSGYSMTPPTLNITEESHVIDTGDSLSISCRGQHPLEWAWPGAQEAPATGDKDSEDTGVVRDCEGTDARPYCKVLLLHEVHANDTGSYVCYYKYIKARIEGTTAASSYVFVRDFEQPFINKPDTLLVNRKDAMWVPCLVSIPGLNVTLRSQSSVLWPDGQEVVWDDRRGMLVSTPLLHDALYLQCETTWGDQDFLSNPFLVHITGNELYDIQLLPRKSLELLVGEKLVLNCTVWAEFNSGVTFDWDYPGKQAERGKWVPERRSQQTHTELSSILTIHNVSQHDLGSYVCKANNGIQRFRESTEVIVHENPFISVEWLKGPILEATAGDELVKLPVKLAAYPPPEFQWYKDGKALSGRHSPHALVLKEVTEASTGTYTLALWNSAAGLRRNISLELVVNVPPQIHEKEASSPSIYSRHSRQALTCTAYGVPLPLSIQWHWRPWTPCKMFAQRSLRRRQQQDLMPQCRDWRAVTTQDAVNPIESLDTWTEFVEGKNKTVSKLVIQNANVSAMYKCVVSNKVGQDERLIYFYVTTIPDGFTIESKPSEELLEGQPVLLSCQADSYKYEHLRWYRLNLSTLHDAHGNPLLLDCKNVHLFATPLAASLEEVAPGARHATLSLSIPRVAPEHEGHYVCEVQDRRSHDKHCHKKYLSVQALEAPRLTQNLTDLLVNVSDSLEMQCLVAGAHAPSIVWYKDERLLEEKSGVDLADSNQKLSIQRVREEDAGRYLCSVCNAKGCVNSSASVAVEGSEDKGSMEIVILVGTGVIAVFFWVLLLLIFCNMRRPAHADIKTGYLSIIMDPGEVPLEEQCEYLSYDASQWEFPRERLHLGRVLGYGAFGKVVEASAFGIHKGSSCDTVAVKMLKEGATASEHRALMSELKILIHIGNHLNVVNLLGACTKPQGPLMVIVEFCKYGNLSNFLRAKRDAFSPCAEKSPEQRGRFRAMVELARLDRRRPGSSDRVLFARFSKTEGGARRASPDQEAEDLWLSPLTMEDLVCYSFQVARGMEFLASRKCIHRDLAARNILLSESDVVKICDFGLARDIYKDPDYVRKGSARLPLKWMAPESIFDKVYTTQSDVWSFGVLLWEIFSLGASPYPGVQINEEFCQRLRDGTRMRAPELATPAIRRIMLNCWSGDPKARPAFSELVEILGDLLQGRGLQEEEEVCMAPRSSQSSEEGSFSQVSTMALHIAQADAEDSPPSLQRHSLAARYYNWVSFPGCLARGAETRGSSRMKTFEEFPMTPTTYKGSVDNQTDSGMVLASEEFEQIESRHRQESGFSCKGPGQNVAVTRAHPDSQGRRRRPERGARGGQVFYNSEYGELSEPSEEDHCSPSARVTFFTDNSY
Tyrosine-protein kinase HCK (Homo sapiens), sequence (P08631 2-526 limits assumed): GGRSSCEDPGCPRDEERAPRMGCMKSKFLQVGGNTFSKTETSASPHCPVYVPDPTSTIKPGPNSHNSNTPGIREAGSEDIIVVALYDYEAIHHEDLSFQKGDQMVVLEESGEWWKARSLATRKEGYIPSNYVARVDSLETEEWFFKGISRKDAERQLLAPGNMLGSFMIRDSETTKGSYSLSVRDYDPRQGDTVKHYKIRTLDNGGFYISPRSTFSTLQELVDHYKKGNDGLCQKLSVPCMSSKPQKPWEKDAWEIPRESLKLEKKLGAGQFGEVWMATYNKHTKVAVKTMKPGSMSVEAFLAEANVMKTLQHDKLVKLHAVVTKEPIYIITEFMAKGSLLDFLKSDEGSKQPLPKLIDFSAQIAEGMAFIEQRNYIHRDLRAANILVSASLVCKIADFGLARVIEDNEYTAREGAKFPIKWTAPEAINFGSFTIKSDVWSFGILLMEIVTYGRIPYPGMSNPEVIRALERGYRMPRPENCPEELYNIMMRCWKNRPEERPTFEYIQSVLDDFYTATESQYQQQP
Tyrosine-protein kinase ABL2 (Homo sapiens), sequence (P42684 whole entry): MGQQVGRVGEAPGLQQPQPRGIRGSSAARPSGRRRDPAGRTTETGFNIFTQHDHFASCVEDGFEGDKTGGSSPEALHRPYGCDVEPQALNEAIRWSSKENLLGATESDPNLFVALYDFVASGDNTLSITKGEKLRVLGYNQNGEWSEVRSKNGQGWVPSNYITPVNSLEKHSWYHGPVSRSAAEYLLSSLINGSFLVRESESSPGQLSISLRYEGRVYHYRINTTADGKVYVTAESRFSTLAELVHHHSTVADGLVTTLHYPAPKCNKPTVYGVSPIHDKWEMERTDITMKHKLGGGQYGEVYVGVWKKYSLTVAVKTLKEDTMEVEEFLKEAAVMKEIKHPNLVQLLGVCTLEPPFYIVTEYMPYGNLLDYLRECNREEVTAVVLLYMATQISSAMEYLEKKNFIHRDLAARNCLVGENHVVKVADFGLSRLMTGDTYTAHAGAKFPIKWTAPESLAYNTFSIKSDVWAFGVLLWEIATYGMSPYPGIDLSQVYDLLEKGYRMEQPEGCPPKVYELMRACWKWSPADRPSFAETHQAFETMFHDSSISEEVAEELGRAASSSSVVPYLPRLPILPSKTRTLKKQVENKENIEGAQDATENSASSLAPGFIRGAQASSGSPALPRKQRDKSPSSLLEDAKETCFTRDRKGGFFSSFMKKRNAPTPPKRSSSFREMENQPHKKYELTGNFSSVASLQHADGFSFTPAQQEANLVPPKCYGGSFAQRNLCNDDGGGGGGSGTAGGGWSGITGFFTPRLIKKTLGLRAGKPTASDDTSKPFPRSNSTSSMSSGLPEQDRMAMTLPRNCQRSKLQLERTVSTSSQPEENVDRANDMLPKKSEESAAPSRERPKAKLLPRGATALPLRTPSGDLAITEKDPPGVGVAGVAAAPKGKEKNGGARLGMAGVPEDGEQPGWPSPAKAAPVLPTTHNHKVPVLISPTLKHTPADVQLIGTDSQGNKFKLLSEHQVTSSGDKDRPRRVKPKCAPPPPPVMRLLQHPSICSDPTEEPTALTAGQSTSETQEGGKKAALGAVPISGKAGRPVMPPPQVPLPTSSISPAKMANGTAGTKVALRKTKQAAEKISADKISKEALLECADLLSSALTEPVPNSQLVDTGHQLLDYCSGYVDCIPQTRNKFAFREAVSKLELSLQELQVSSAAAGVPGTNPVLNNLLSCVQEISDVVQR
Receptor tyrosine-protein kinase erbB-2 (Homo sapiens), sequence (P04626 whole entry): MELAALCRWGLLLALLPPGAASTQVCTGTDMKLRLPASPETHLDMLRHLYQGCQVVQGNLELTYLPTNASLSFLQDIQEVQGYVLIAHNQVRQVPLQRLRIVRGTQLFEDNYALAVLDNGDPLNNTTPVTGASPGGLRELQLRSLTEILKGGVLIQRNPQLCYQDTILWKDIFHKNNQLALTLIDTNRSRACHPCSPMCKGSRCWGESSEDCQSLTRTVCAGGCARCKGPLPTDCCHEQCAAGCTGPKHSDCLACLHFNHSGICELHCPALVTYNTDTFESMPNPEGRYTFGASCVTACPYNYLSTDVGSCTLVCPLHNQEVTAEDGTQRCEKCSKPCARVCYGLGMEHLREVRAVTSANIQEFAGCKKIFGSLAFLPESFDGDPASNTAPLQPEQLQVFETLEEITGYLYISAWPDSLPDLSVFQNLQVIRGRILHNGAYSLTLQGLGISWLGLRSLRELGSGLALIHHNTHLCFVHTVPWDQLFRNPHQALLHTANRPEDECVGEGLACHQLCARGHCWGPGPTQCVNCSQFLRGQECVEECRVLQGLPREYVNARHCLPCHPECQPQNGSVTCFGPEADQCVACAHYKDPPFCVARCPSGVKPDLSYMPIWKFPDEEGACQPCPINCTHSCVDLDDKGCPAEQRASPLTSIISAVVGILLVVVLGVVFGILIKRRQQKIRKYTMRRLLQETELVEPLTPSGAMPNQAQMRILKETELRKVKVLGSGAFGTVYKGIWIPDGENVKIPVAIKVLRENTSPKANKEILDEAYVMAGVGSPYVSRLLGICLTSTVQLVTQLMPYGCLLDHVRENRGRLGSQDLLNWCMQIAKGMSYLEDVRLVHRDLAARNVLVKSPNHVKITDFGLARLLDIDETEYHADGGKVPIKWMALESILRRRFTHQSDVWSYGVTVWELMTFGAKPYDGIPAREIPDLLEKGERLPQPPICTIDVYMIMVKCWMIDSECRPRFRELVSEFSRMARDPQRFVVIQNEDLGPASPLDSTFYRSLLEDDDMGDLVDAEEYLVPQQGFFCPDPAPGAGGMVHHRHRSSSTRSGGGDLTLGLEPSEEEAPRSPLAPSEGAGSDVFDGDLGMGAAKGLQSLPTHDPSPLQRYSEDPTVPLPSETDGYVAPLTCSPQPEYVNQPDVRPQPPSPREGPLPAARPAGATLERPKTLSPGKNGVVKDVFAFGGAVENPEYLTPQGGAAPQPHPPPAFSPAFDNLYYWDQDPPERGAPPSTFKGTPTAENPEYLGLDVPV

Cc1ccc(-c2cc(NC(=O)c3ccc(F)cc3)[nH]n2)cc1
inactive: [1] | [2] | [3] | [4] | [5] | [6] | [7] | [8] | [9]

COc1ccc(C(=O)Nc2cc(-c3ccccc3)[nH]n2)cc1
inactive: [1] | [2] | [3] | [4] | [5] | [6] | [7] | [8] | [9]

Cc1cccc(C(=O)Nc2cc(-c3ccc(F)cc3)n[nH]2)c1
inactive: [1] | [2] | [3] | [4] | [5] | [6] | [7] | [8] | [9]
